Results from ChEMBL document CHEMBL1150273, “Aza-peptidyl Michael acceptors. A new class of potent and selective inhibitors of asparaginyl endopeptidases (legumains) from evolutionarily diverse pathogens” (J Med Chem, 2008).
Values belong to the compound of their own block, whether it stands above or below them. Calls of active or inactive are those of the source. The rule behind the calls is not given here.

Columns and labels:
Sus scrofa = organism: Sus scrofa; assay: Inhibition of pig AE assessed as ratio of pseudo-first-order inhibition rate constant to inhibitor concentration
Summary of the method: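 Pig AE in 39.5 mM citric acid, 121 mM Na2HPO4, 1 mM EDTA, 0.1% CHAPS, 0.015% Brij, 1 mM DTT.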

[1] = Inhibition of Trichomonas vaginalis G3 AE1 expressed in Pichia pastoris after 20 mins
Summary of the method: (§1)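 Recombinant AE zymogens expressed in Pichia pastoris; SmAE and TvAE1 autoactivated in 0.5 M sodium acetate, 4 mM DTT, pH 4.5, 37 °C, 3 h to overnight; IrAE used without activation. Buffer 0.1 M citrate phosphate, 4 mM DTT, pH 6.8 (SmAE, TvAE1) or pH 5.5 (IrAE). Inhibitor 2.0–0.0002 µM final, 20 min preincubation at room temperature; 10 µM final Cbz-Ala-Ala-Asn-AMC, 20 min; IC50 from RFU/min vs concentration.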

[2] = Inhibition of Ixodes ricinus AE expressed in Pichia pastoris after 20 mins; summary of the method: as §1
[3] = (§2) Inhibition of Schistosoma mansoni AE expressed in Pichia pastoris after 20 mins; summary of the method: as §1
Caspase-3 (Homo sapiens) = biological target: T1, Caspase-3 (Homo sapiens) (UniProt P42574); assay: Inhibition of caspase 3 assessed as ratio of pseudo-first-order inhibition rate constant to inhibitor concentration
T1 sequence (whole entry): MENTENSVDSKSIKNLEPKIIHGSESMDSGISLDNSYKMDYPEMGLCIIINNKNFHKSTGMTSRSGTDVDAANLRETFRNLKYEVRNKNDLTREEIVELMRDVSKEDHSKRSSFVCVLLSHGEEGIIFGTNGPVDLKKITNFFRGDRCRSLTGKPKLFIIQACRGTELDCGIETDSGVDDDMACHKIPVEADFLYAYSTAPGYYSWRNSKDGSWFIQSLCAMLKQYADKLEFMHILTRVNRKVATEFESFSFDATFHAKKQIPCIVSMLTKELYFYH
Summary of the method: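 Caspase-3 (1 nM final) preactivated 10 min at 37 °C in 40 mM Pipes, 200 mM NaCl, 0.2% CHAPS, 20% sucrose mixed 1:1 with 20 mM DTT, pH 7.2; enzyme added to inhibitor plus Ac-Asp-Glu-Val-Asp-AMC; progress curves 20 min at 37 °C (ex 360, em 465 nm); duplicates; rates corrected for substrate (KM 9.7 µM).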

Caspase-6 (Homo sapiens) = biological target: T2, Caspase-6 (Homo sapiens) (UniProt P55212); assay: Inhibition of caspase 6 assessed as ratio of pseudo-first-order inhibition rate constant to inhibitor concentration
T2 sequence (whole entry): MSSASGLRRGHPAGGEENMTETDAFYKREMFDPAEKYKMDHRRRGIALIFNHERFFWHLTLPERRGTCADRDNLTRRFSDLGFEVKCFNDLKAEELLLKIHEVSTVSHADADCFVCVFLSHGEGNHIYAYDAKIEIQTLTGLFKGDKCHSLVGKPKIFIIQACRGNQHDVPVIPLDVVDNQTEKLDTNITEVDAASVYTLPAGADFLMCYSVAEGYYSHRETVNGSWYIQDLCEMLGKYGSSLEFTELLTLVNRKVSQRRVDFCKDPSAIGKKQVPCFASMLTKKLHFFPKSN
Summary of the method: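 Caspase-6 at 5 nM final, assayed in the same Pipes/NaCl/CHAPS/sucrose/DTT buffer, pH 7.2, 37 °C with Ac-Asp-Glu-Val-Asp-AMC by the progress curve method; inhibitor stocks 5 × 10^-3 to 2.42 × 10^-6 M in DMSO; rates corrected for substrate using KM 236.35 µM.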

Caspase-8 (Homo sapiens) = Caspase-8 (Homo sapiens) (UniProt Q14790); assay: Inhibition of caspase 8 assessed as ratio of pseudo-first-order inhibition rate constant to inhibitor concentration
Summary of the method: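 Caspase-8 at 50 nM final, assayed in the same Pipes/NaCl/CHAPS/sucrose/DTT buffer, pH 7.2, 37 °C with Ac-Asp-Glu-Val-Asp-AMC by the progress curve method; inhibitor stocks 5 × 10^-3 to 2.42 × 10^-6 M in DMSO; rates corrected for substrate using KM 6.79 µM.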

[4] = biological target: T3, Calpain-1 catalytic subunit (Homo sapiens) (UniProt P07384); assay: Inhibition of calpain 1 assessed as ratio of pseudo-first-order inhibition rate constant to inhibitor concentration
T3 sequence (whole entry): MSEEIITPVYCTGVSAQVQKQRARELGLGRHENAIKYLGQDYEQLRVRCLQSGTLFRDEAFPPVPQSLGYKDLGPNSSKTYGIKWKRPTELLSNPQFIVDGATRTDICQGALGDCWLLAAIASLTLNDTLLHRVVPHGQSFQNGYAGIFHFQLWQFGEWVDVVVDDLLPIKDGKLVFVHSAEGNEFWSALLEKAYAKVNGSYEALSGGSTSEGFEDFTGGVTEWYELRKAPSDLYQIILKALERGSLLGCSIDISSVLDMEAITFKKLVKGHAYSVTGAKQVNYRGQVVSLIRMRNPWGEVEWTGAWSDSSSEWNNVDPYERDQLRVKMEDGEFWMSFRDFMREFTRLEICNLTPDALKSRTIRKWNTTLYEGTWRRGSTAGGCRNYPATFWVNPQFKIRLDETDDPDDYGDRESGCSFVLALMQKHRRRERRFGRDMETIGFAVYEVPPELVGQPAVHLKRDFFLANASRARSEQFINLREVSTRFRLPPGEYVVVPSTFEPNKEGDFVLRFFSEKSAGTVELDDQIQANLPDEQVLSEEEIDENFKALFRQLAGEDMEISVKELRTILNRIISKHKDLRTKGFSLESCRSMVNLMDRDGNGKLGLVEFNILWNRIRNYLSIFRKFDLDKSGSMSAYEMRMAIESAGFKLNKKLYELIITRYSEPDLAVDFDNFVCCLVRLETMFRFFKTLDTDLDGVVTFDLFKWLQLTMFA

Papain (Carica papaya) = biological target: T4, Papain (Carica papaya) (UniProt P00784); assay: Inhibition of papain assessed as ratio of pseudo-first-order inhibition rate constant to inhibitor concentration
T4 sequence (whole entry): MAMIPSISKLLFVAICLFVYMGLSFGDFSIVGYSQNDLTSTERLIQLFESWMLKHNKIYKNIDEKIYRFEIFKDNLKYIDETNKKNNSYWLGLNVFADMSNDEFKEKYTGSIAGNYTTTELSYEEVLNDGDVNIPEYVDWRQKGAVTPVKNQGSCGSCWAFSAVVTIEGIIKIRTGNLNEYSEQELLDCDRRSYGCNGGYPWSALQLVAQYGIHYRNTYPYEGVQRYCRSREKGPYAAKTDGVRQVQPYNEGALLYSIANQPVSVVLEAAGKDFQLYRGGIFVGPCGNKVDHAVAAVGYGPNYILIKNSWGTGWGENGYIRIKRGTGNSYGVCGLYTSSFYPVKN
Summary of the method: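 Papain, about 0.29 mg/mL, incubated with inhibitor in 50 mM Hepes, 2.5 mM DTT, 2.5 mM EDTA, pH 7.5; aliquots taken over time into 53.7 µM Cbz-Phe-Arg-pNA; p-nitroanilide release read at 405 nm at room temperature; pseudo-first-order inactivation kinetics.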

[5] = biological target: Cathepsin B (Homo sapiens) (UniProt P07858); assay: Inhibition of cathepsin B assessed as ratio of pseudo-first-order inhibition rate constant to inhibitor concentration
[6] = biological target: Lys-gingipain HG66 (Porphyromonas gingivalis) (UniProt P72197); assay: Inhibition of Porphyromonas gingivalis gingipain K assessed as ratio of pseudo-first-order inhibition rate constant to inhibitor concentration
Summary of the method: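 Gingipain K diluted to 4.61 nM in 0.2 M Tris-HCl, 0.1 M NaCl, 5 mM CaCl2, 2 mM DTT, pH 8.0 and incubated with inhibitor (DMSO) at room temperature; aliquots taken at intervals into buffer with Suc-Ala-Phe-Lys-AMC; fluorescence at 465 nm; pseudo-first-order kinetics.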

[7] = biological target: T5, Clostripain (Clostridium histolyticum) (UniProt P09870); assay: Inhibition of sClostridium histolyticum clostripain assessed as ratio of pseudo-first-order inhibition rate constant to inhibitor concentration; conditions: Hathewaya histolytica
T5 sequence (whole entry): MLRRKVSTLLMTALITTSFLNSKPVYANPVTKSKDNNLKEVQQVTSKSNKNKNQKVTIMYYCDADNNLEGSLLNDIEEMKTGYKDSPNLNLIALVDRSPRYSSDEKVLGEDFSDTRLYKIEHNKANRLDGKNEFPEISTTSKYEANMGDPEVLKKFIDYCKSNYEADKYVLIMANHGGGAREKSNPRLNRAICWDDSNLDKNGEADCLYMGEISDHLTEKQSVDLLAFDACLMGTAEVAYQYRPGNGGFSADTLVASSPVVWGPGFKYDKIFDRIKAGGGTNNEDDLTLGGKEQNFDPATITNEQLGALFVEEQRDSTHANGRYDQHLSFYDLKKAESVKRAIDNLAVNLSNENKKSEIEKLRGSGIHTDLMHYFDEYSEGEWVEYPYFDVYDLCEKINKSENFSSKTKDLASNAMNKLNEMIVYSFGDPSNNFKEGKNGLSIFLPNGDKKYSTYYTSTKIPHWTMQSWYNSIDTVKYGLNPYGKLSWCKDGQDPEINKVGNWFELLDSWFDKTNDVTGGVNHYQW
Summary of the method: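 Clostripain activated in 8 mM DTT, then incubated with inhibitor (DMSO) in 20 mM Tris-HCl, 10 mM CaCl2, 0.005% Brij 35, 2 mM DTT, pH 7.6; aliquots taken at intervals into buffer with Cbz-Phe-Arg-AMC; fluorescence at 465 nm; pseudo-first-order kinetics.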

[8] = Stability assessed as half life in citrate phosphate buffer at pH 6.8 in presence of dithiothreitol; format: physicochemical; conditions: citrate phosphate buffer with dithiothreitol
Schistosoma mansoni [9] = assay: Inhibition of Schistosoma mansoni AE assessed as ratio of pseudo-first-order inhibition rate constant to inhibitor concentration
Summary of the method: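 Autoactivated recombinant SmAE added to six inhibitor concentrations (0–1 µM final) in 0.1 M citrate phosphate, 2 mM DTT, pH 6.8 with 20 µM Cbz-Ala-Ala-Asn-AMC; progress followed every 2 s for 30 min at 25 °C (ex 355, em 460 nm); kobs/[I] by nonlinear regression, corrected for substrate by factor 1.33.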

Schistosoma mansoni [10] = assay: as §2; summary of the method: as §1
Legumain (Homo sapiens) = biological target: T6, Legumain (Homo sapiens) (UniProt Q99538); assay: Inhibition of human AE assessed as ratio of pseudo-first-order inhibition rate constant to inhibitor concentration
T6 sequence (whole entry): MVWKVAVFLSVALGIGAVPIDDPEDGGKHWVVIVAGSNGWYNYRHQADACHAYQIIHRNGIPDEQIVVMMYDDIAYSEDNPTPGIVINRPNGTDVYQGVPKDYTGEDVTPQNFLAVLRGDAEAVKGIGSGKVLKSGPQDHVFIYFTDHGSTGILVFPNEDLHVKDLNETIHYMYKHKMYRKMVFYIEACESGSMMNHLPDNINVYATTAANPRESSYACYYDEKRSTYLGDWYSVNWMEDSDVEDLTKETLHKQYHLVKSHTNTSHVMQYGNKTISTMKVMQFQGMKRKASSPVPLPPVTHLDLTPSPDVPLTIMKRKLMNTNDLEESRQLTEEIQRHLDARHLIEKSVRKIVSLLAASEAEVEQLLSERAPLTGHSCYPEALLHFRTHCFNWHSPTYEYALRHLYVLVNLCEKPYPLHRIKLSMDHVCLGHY
Summary of the method: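 Human AE; inhibitor and substrate incubated at 25 °C in 20 mM citric acid, 60 mM Na2HPO4, 1 mM EDTA, 0.1% CHAPS, pH 5.8 before enzyme addition.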

SMILES: C[C@H](NC(=O)OCc1ccccc1)C(=O)N[C@@H](C)C(=O)NN(CC(N)=O)C(=O)COC(=O)c1ccccc1
Ratio (Sus scrofa): 13 M⁻¹ s⁻¹

SMILES: C[C@H](NC(=O)OCc1ccccc1)C(=O)N[C@@H](C)C(=O)NN(CC(N)=O)C(=O)CCl
Ratio (Sus scrofa): 139000 M⁻¹ s⁻¹

IC50 [1]: 0.05 µM | Activity (Caspase-3 (Homo sapiens)): inactive | Activity (Caspase-6 (Homo sapiens)): inactive | Activity (Caspase-8 (Homo sapiens)): inactive | Activity [4]: inactive | Activity (Papain (Carica papaya)): inactive | Activity [5]: inactive | Ratio [6]: 1 M⁻¹ s⁻¹ | Activity [7]: inactive
SMILES: C[C@H](NC(=O)OCc1ccccc1)C(=O)N[C@@H](C)C(=O)NN(CC(N)=O)C(=O)/C=C/C(=O)N1CCc2ccccc21
IC50 [2]: 0.018 µM | IC50 [3]: 0.07 µM

IC50 [1]: 0.01 µM | Activity (Caspase-3 (Homo sapiens)): inactive | Activity (Caspase-6 (Homo sapiens)): inactive | Activity (Caspase-8 (Homo sapiens)): inactive | Activity [4]: inactive | Ratio (Papain (Carica papaya)): 12 M⁻¹ s⁻¹ | Activity [5]: inactive | Activity [6]: inactive | Activity [7]: inactive
SMILES: C[C@H](NC(=O)OCc1ccccc1)C(=O)N[C@@H](C)C(=O)NN(CC(N)=O)C(=O)/C=C/C(=O)NCCc1ccccc1
IC50 [2]: 0.35 µM | IC50 [3]: 0.6 µM

SMILES: C=CCOC(=O)/C=C/C(CC(N)=O)NC(=O)[C@H](C)NC(=O)[C@H](C)NC(=O)OCc1ccccc1 (stereo partly specified)
Ratio (Sus scrofa): 776 M⁻¹ s⁻¹

IC50 [1]: 0.005 µM | half-life [8]: 2.5 min
SMILES: C[C@H](NC(=O)OCc1ccccc1)C(=O)N[C@@H](C)C(=O)NN(CC(N)=O)C(=O)/C=C/C(=O)OCc1ccccc1
IC50 [2]: < 0.001 µM

SMILES: CCOC(=O)[C@H]1O[C@@H]1C(=O)N(CC(N)=O)NC(=O)[C@H](C)NC(=O)[C@H](C)NC(=O)OCc1ccccc1
IC50 [3]: 0.053 µM | Ratio (Schistosoma mansoni [9]): 17400 M⁻¹ s⁻¹ | Ratio (Sus scrofa): 43000 M⁻¹ s⁻¹

IC50 [1]: ≥ 10 µM
SMILES: C[C@H](NC(=O)OCc1ccccc1)C(=O)N[C@@H](C)C(=O)NN(CC(N)=O)C(=O)/C=C/C(=O)c1ccccc1
IC50 [2]: > 20 µM | Activity (Schistosoma mansoni [10]): inactive

IC50 [1]: 2 µM
SMILES: CCN(CC)C(=O)/C=C/C(=O)N(CC(N)=O)NC(=O)[C@H](C)NC(=O)[C@H](C)NC(=O)OCc1ccccc1
IC50 [2]: 2.7 µM | Activity (Schistosoma mansoni [10]): inactive | Ratio (Schistosoma mansoni [9]): 17400 M⁻¹ s⁻¹

SMILES: Cc1ccc(C)c(C(=O)OCC(=O)[C@H](CC(N)=O)NC(=O)OCc2ccccc2)c1
Ratio (Legumain (Homo sapiens)): 109000 M⁻¹ s⁻¹

IC50 [1]: 8 µM
SMILES: C/C=C/C=C/C(=O)N(CC(N)=O)NC(=O)[C@H](C)NC(=O)[C@H](C)NC(=O)OCc1ccccc1
Activity (Schistosoma mansoni [10]): inactive
